Screens from PubChem BioAssay.
SMARCA2 act – activators of SMARCA2 function; activation, % at 9.1 µM; hit rate 1% among 370,000; AID 652017; MG213 cells, MMTV-luciferase reporter, dexamethasone, overnight; in the data active = activation above about 7.8%;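 also: 0% = vehicle wells and 100% = reference activator wells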
JMJD2C inh – inhibitors of human GASC-1 (JMJD2C) demethylase | Q9H3R0 | GST-JMJD2C(1-420) H3K9me3 demethylation, DELFIA europium | inhibition, % at 2.35 µM | hit rate 0.069% among 330,000 | AID 2099;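 active = more than half of a compound's replicate wells show inhibition beyond 50%, single wells judged on their own value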;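 also: signal counts dimethyl H3K9 product captured on neutravidin plate; 0% = median of DMSO wells and 100% = 0.3 times that DMSO median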
NR2E3 ag-1 – activates human NR2E3 receptor | inhibition of corepressor binding, % at 3.98 µM | CHO-S Gal4-NCOR/VP16-NR2E3 two-hybrid, luciferase | AID 602229 | Q9Y5X4 | hit rate 0.35% among 360,000;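 active = inhibition above the mean of all tested compounds plus 3 SD, cut at about 70% in these data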;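 also: 0% = DMSO with NR2E3 transfected cells and 100% = cells lacking NR2E3 construct; higher means lower luciferase signal from less NR2E3 corepressor binding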
DAX1 inh-1 – inhibits human nuclear receptor DAX1; HEK293 Gal4-DAX1 luciferase reporter, luminescence; inhibition, % at 6.75 µM; hit rate 0.99% among 340,000; AID 504766;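 active = inhibition above the mean over all tested compounds plus 3 SD, cut at about 4.2% in these data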;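 also: 0% = DAX1-transfected cells with DMSO and 100% = empty-vector control cells with DMSO; inhibition shows as a rise in luminescence from relieved DAX1 repression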
Target sequence (P51843 207-470 limits assumed): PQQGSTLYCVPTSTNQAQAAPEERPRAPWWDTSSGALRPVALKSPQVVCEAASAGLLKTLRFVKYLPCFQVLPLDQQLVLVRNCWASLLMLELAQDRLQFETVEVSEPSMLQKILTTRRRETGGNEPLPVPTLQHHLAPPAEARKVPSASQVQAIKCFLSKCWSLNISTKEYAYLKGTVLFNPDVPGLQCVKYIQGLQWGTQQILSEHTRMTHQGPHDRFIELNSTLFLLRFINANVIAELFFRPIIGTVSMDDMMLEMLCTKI
NR2E3 ag-2 – agonists of human nuclear receptor NR2E3 | hit rate 0.12% among 320,000 | Q9Y5X4 | GST-NR2E3/biotin-RetCOR TR-FRET, 1536-well | inhibition of corepressor binding, % at 4.78 µM;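 active = percent inhibition above the cutoff of mean plus 3 SD of all tested compounds, set per screening campaign, cut at about 20% in these data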;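 also: 0% = DMSO wells and 100% = biotin wells as full block of FRET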
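Test system: GST-NR2E3 and biotin-RetCOR proteins | Quantity: 1.35 nM GST-tagged NR2E3 final | Medium: Tris pH 7.5 | Also added: 7 nM biotin-RetCOR | Dosing: Compound at 4.8 µM, single dose | Timing: 5 h at 4 °C | Detection: Time-resolved FRET | Read-out basis: Percent inhibition | Benchmarks: Biotin wells as high control, 0.6% DMSO wells as low control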
DAX1 inh-2 – DAX1 (NR0B1) inhibition, primary screen | hit rate 1.1% among 370,000 | HEK293T StAR-luciferase reporter, SF-1/DAX-1 repression relief | AID 652010 | inhibition, % at 6.8 µM;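 active = inhibition above the mean over all tested compounds plus 3 SD, cut at about 3.6% in these data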;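 also: 0% = DAX-1 cells with DMSO and 100% = cells lacking DAX-1 with DMSO; higher inhibition means more luminescence from relief of DAX-1 repression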
* hit, by the source's call; i = inactive; · = not tested or not shown. In the library only some 3.2% were active in any assay of this set; here they are far more common.

SMILES	SMARCA2 act	JMJD2C inh	NR2E3 ag-1	DAX1 inh-1	NR2E3 ag-2	DAX1 inh-2
CCNC(=S)NNC(=O)CC(C)C	2	0	-28	6.7*	3	0
CC(C)(C)c1ccc(NC(=O)c2ccc(=O)[nH]n2)cc1	1	-12	-105	5.6*	-3	2
CCOc1ccc(-c2ccc(SCC(=O)Nc3nnc(CC)s3)nn2)cc1	3	·	-66	3	-4	3.7*
CC(=O)c1cc(-c2cccc([N+](=O)[O-])c2)c(=O)n2c1CCC2	-1	·	·	·	·	0
CCOc1ccc(OCC)c(NC(=O)CCSCCc2ccccn2)c1	0	2	-4	4.3*	-1	0
CC(C)COc1ccc(-c2cc(C(=O)NN)[nH]n2)cc1	2	3	-99	0	2	4.0*
CCOc1ccc(C(=O)NCC(=O)NCC(c2ccccc2OC)N2CCCC2)cc1 (stereo not drawn)	4	7	-1	1	1	0
CC(=O)CC[C@H]1CC[C@]2(CCCN(C(=O)c3ccno3)C2)O1	1	·	·	·	·	-1
CCCCCCNc1nc(Cl)nc(NC(C)(C)CO)n1	-3	52	13	5.3*	-4	0
Cc1ccc2c(c1)C(CS(=O)(=O)NCc1ccc(F)cc1)NC2 (stereo not drawn)	5	·	·	·	·	0
COCCn1c(C)cc(C2=NNC(=NC3CC3)SC2)c1C	-9	9	92*	-5	-4	-7
CCOc1ccc(NC(=O)CN(C)C(=O)c2cc(S(=O)(=O)N3CCCCC3)ccc2C)cc1OCC	1	-39	-15	0	-2	3
COc1cccc(O[C@H]2C=C[C@@H](c3ccccc3)O[C@@H]2CO)c1	0	·	·	·	·	-1
Cc1csc(NS(=O)(=O)c2cccc([N+](=O)[O-])c2)n1	-2	13	22	6.1*	6	1
COc1ccc(-c2ccc(S(=O)(=O)n3nc(OC(=O)c4cccs4)cc3N)cc2)cc1	0	2	6	-1	0	-1
Cn1nc(C(=O)Nc2ccc(S(=O)(=O)Nc3ncccn3)cc2)ccc1=O	-3	13	34	5.1*	2	0
O=C(c1ccccc1)c1ccc(N2CCCC2)cc1	5	20	-123	1	1	2
CCc1ccc(C2=NN(C(=O)CCC(=O)O)C(c3cccs3)C2)cc1 (stereo not drawn)	1	1	-6	4.7*	4	-1
COc1ccc(NC(C)=O)cc1S(=O)(=O)Nc1ccc(C(=O)N2CCCC2)cc1	-3	1	-21	4.4*	-3	0
O=C(Cc1c(Cl)cccc1Cl)Nc1ccncc1Cl	-3	9	22	0	4	-6
Cn1c(-c2ncc(F)cc2F)cc2onc(-c3c(F)cccc3Cl)c2c1=O	7	2	-93	6.4*	·	1
Cc1ccc(NC(=O)c2cc(=O)c3ccccc3o2)cc1S(=O)(=O)N1CCCCC1	-3	-2	-18	-1	1	-1
Cc1cc(=O)[nH]c(SCc2cccc3cccnc23)n1	-2	-1	35	5.2*	-1	-1
CCOC(=O)[C@]12CCCC3=C1N(CCC3)C(=O)[C@@H](CC(=O)NCCc1ccccc1OC)C2	-3	·	·	·	·	-1
COc1cccc2cc(-c3nc4ccccc4o3)c(=O)oc12	5	13	-60	4.4*	4	2
SMILES	SMARCA2 act	JMJD2C inh	NR2E3 ag-1	DAX1 inh-1	NR2E3 ag-2	DAX1 inh-2
CC(=O)Nc1ccc2c(c1)OCO2	0	-11	-5	-1	-5	0
O=C(NCc1ccccn1)Nc1ccc(Cl)cc1Cl	4	12	-59	1	2	3
C=CCOc1ccc(/C=C/C(C)=N\O)cc1	6	7	-111	2	-4	3.9*
Nc1c(C(=O)Nc2ccccc2)sc2nc(N3CCOCC3)c3c(c12)CCCC3	3	·	-148	0	·	3.8*
COc1ccc(-c2ccc(C(=O)NCC(C)C)c3occc23)c(C)c1	-4	·	-57	·	·	-2
Cc1ccsc1C(=O)OCc1cc(=O)n2ccsc2n1	7	2	-78	2	5	4.3*
Cc1occc1C(=O)Nc1cc(C(C)(C)C)on1	6	7	-106	2	1	4.2*
Cc1ccc(NCCCn2cnc(C(=O)Nc3ccc(C)c(C)c3)n2)cc1C	-2	·	-18	-1	·	0
Cc1ccc(-n2c(SCC(=O)c3ccccc3Cl)nnc2-c2cnccn2)cc1	6	·	·	·	·	2
N#C/C(=C\c1cccs1)C(=O)Nc1ccccn1	4	i	3	6.9*	0	3
CCOC(=O)N1CCN(C(=O)C[C@@H]2C(=O)N(Cc3ccc(OC)cc3)/C3=C/CCCCC[C@@]32C(=O)OCC)CC1	-4	·	·	·	·	0
COc1ccc(CNC(=O)CN(C)S(=O)(=O)c2ccc(Br)s2)cc1	-3	-6	-5	-1	0	0
CC(=O)c1cccc(NC(=S)NC(=O)c2ccc(C)cc2)c1	4	1	-36	0	-1	4.0*
COc1ccc(S[C@]2(C(=O)N3CCN(C(C)=O)CC3)CC(=O)N(C(=O)/C=C/c3ccccc3)[C@@H]2c2ccc(OC)cc2)cc1	-2	·	·	·	·	-3
COc1ccc(C(=O)OCCCN(C)C2CN(Cc3cn(Cc4ccc([N+](=O)[O-])cc4)nn3)S(=O)(=O)C2)cc1OC (stereo not drawn)	-4	·	·	·	·	-3
C=CCNC(=S)N(C)[C@H]1C[C@H]2c3[nH]c4cccc(-c5cccc(F)c5)c4c3CCN2C(=O)[C@H]1[C@H](C)O	0	·	·	·	·	0
C/C(=N\NC(=S)NC(C)C)c1ccc(Cl)c([N+](=O)[O-])c1	2	5	-8	4.6*	-3	0
O=C(COC(=O)c1ccccc1O)Nc1cccc(S(=O)(=O)NC2=NCCCCC2)c1	1	-7	-6	3	2	1
O=S(=O)(c1ccc(OCC(O)CNC23CC4CC(CC(C4)C2)C3)c(Cl)c1)N1CCOCC1 (stereo not drawn)	7.8*	-14	10	2	2	0
CC(=O)Nc1ccc(S(=O)(=O)N2CCN(c3ccccn3)CC2)cc1	-4	0	5	-1	3	0
CCCOc1ccc(CN2CCOCC2)cc1OC	2	-1	-14	5.3*	1	0
COc1ccccc1NS(=O)(=O)c1ccc(C)c(NC(=O)NCCCl)c1	-1	0	-6	4.4*	-2	-1
CCCNc1c(N)n(-c2ccccc2)c(=O)[nH]c1=O	3	-7	-12	6.1*	-3	1
CCn1cc([N+](=O)[O-])c(C(=O)NCc2ccc3c(c2)OCO3)n1	-2	7	-17	4.9*	5	0
